# In the library only some 3.5% were active in any assay of this set; here they are far more common.
# MrgX1 antagonist: human MrgX1 receptor antagonism, primary screen; Q96LB2; MRGX1-HEK293 calcium flux, Fluo-4, BAM8-22 antagonism; active compounds read low; B-score at 10 µM; 1.3% of 310,000 active;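 active = calcium-response B-score plate-corrected more than 3 library SD below zero, starting fluorescence within 5 deviations, no agonist response on first addition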;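 also: peak minus trough fluorescence over baseline after final BAM8-22 challenge near maximal dose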
# Target sequence (Q96LB2 whole entry, looked up): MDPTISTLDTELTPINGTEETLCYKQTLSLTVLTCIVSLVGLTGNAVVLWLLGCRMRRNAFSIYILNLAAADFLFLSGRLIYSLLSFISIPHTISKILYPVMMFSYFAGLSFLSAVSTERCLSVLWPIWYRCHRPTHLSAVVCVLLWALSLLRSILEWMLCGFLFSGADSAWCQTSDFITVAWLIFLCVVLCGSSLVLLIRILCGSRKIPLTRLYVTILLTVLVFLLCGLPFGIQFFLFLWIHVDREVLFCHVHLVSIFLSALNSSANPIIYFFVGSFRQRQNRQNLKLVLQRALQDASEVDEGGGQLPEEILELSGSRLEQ
# MrgX1 ag: human MrgX1 receptor agonism, primary screen; Q96LB2; MrgX1-HEK293 cells, Fluo-4 calcium fluorescence, agonist mode; active compounds read high; B-score at 10 µM; 0.44% of 310,000 active; AID 588627;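 active = calcium response B-score plate-corrected fluorescence ratio at least 3 library SD, with starting fluorescence B-score inside 5 SD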
#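 Material: MrgX1-expressing HEK293 cells; input: 15,000 cells per well; doses: test compound given as first of three sequential additions; schedule: overnight plating before 1 h dye loading; technique: Fluo-4 NW calcium-flux fluorescence, kinetic read; evaluation: baseline-normalised fluorescence change ratio, B-scored; control set: plate-wise positive and negative controls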
# RGS4 pot: potentiators or activators of RGS4; HEK293 M3R/inducible RGS4, carbachol calcium flux Fluo4; active compounds read low; B-score at 10 µM; 0.92% of 310,000 active;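 active = B-score of the integrated calcium signal more than 4 SD below the library mean, with starting fluorescence not abnormally high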;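 also: negative B-score means reduced calcium response which marks RGS4 activation or potentiation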
#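 Test system: HEK293 cells with stable M3R and inducible RGS4; also added: carbachol at ECmax as muscarinic agonist stimulus; schedule: dye loading 30 min 37 °C, buffer rest 30 min RT; technique: kinetic calcium fluorescence imaging with Fluo4-AM dye, 2 µM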
# RGS4 block: human RGS4 inhibition | P49798 | HEK293 M3R/RGS4 inducible, Fluo-4 calcium flux; active compounds read high; triggered by carbachol at its EC20 | B-score at 10 µM | 0.45% of 310,000 active | AID 463165;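 active = B-score, a plate-corrected calcium signal, over three deviations above library mean, with baseline fluorescence within five deviations of library mean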;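 also: RGS4 expression induced by doxycycline in cells with stable M3 receptor; B-score is computed from the integrated fluorescence ratio over baseline after carbachol; higher B-score means a larger calcium signal and so more RGS4 inhibition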
# Target sequence (P49798 whole entry, looked up): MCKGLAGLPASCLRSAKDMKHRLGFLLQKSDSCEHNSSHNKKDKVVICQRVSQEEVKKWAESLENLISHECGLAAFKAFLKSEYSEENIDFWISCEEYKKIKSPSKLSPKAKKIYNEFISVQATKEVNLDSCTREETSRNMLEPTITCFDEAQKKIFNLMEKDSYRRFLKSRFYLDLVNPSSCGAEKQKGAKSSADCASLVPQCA
# MrgX1 PAM: allosterically activates human MrgX1 receptor signaling; 0.63% of 310,000 active; MrgX1-HEK293, Fluo-4 calcium flux, FDSS; active compounds read high; AID 588675; B-score at 10 µM;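 active = plate-corrected calcium response at least 3 library SD above typical, normal starting fluorescence, not activating the receptor alone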;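 also: compound read alongside a low EC10 to EC30 dose of BAM8-22 agonist; peak minus trough fluorescence over baseline measured at the second addition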
# MrgX1 ant reconf: confirmation of human MrgX1 receptor antagonists. shares compounds with MrgX1 antagonist. MrgX1-HEK293, BAM8-22 calcium flux, Fluo-4; active compounds read low. remaining BAM8-22 calcium response % of control (active compounds read low), % at 10 µM. 19% of 2,300 active. AID 602420;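 active = remaining agonist calcium response no higher than 100% minus 3 SD of agonist-only control wells, with starting fluorescence near control levels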;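 also: agonist BAM8-22 given at a near maximal EC90 to ECmax level; peak minus minimum fluorescence divided by baseline after agonist addition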
# HEK293 Ca flux: MrgX1 antagonist counter-screen hit in parental HEK293 cells | AID 624111 | fluorescence ratio F(max-min)/F0 at 10 µM | shares compounds with MrgX1 antagonist | 2% of 4,000 active | Fluo-4 calcium fluorescence, FDSS;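 active = duplicate-averaged calcium fluorescence ratio at least three times the standard deviation of buffer wells, a nonspecific response in parental cells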
# HEK293 Ca counter: MrgX1 allosteric activator counter-screen hit in parental HEK293 cells; shares compounds with MrgX1 antagonist; parental HEK293 calcium flux, Fluo-4 fluorescence ratio; active compounds read high; fluorescence ratio F(max-min)/F0 at 10 µM; 0.4% of 4,000 active; AID 624114;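 active = calcium fluorescence ratio, averaged over duplicates, at least 3 SD of the buffer-well ratio, meaning a nonspecific response in receptor-free cells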;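 also: untransfected parental HEK293 lacking MrgX1 used as counterscreen for MrgX1 allosteric activators; fluorescence change taken during the second addition on a kinetic imager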
# HEK293 Ca cntr2: MrgX1 activator counter-screen hit in parental HEK293 cells. shares compounds with MrgX1 antagonist. Fluo-4 calcium fluorescence (FDSS); active compounds read high. fluorescence ratio F(max-min)/F0 at 10 µM. 8.7% of 4,000 active. AID 624115;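 active = calcium fluorescence ratio at least three times the spread of buffer wells, meaning a non-specific response in parental cells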
# Hits are given with their value; - = inactive; . = no result given.
SMILES,MrgX1 antagonist,MrgX1 ag,RGS4 pot,RGS4 block,MrgX1 PAM,MrgX1 ant reconf,HEK293 Ca flux,HEK293 Ca counter,HEK293 Ca cntr2
COc1ccc(CC(=O)Nc2cc(=O)n(C)c(=O)n2C)cc1,-7.7,-,-,-,-,-,-,-,-
O=C1ON=C(c2ccccc2)/C1=C\c1ccco1,-,-,-,-,-,.,.,.,.
Cc1cccc(N/C(=N/S(=O)(=O)c2ccccc2)c2ccccc2)n1,-,-,-,-,-,.,.,.,.
N#CC(C#N)=C(Nc1ccc(F)cc1)SCc1cccc(Br)c1,-,-,-,-,-,.,.,.,.
O=C(CN1C(=O)NC2(CCCCC2)C1=O)N1CCN(S(=O)(=O)c2ccccc2)CC1,-5.48,-,-,-,-,-,-,-,-
CCc1ccc2nc(N3C(=O)C(O)=C(C(=O)c4ccco4)C3c3cccs3)sc2c1 (configuration not stated),-,-,-,-,-,.,.,.,.
O=C(NCc1ccccc1)c1ccc(COCC(F)(F)F)o1,-,-,-,-,-,.,.,.,.
CN(C)S(=O)(=O)c1ccc(N2CCCC2)c(C(=O)Nc2nc(-c3cc(F)ccc3F)cs2)c1,-,-,-,-,-,.,.,.,.
COc1ccccc1N=Cc1c(C)c(C#N)c2[nH]c3ccccc3n2c1=O,-6.2,-,-,-,-,-,-,-,-
CC(C)CN(C(=O)COc1ccc(Br)cc1C=O)C1CCS(=O)(=O)C1 (configuration not stated),-,-,-,-,-,.,.,.,.
Cc1ccccc1NS(=O)(=O)c1ccc(C(=O)N2CCCC2)cc1,-,-,-,-,-,.,.,.,.
Cc1csc(NC(=O)c2nc3nc(C)cc(C)n3n2)n1,-5.37,-,-,-,-,-,-,-,-
CCN1CCN(S(=O)(=O)c2ccc(C(=O)Nc3sc4c(c3C(N)=O)CCN(CC)C4)cc2)CC1,-9.4,-,-,-,-,-,-,-,-
CCCCNC(=O)N1CCCN(c2ccc(C#N)cn2)CC1,-,-,-,-,-,.,.,.,.
Cc1c(N2C(=O)CSC2c2ccc([N+](=O)[O-])cc2)c(=O)n(-c2ccccc2)n1C (configuration not stated),-,-,-,-,-,.,.,.,.
CCCC(=O)Nc1ccccc1N1CCN(C(=O)C(C)C)CC1,-5.2,-,-,-,-,-,-,-,-
CC1C[C@@]2(NC(=O)NC2=O)C(C)CN1C (some centres not stated),-5.5,-,-,-,-,-,-,-,-
COc1ccccc1NC(=O)CSc1nc(=O)n2cc(C)ccc2n1,-,-,-,-,-,.,.,.,.
O=[N+]([O-])c1ccc(N2CCN(c3cccc(Cl)c3)CC2)cn1,-,-,-,-,-,.,.,.,.
COc1ccc(N2Nc3n[nH]c(N)c3N2)cc1,-,-,-,-,-,.,.,.,.
CCC1CCCCN1S(=O)(=O)c1ccc(C(=O)Nc2nnc(C3CC3)o2)cc1 (configuration not stated),-,-,-,-,-,.,.,.,.
COC1=CC(=O)CC(C)C12Oc1cc(OC)cc(OC)c1C2=O (configuration not stated),-5.91,-,-,-,-,-,-,-,-
CCOc1ccc(Br)cc1CC(=O)O,-,-,-,-,-,.,.,.,.
Cn1c(C(=O)N2CCC(C(N)=O)CC2)cc2cc(Cl)ccc21,-6.1,-,-,-,-,-,-,-,-
COc1ccc(NC(=O)CSc2nc(=O)n(CCN3CCOCC3)c3c2CCC3)c(OC)c1,-7.6,-,-,-,-,-,-,-,-
O=C(O)c1ccccc1NS(=O)(=O)c1cccc(-n2sc3ccccc3c2=O)c1,-6.3,-,-,-,-,44%,-,-,-

# Assay outcomes from PubChem.
